Measurements reported in ChEMBL document CHEMBL2412961, “CD4 mimics as HIV entry inhibitors: lead optimization studies of the aromatic substituents” (Bioorg Med Chem, 2013).
Activity calls are given as the source filed them. The rule behind the calls is not given here.

What was measured:
[1] = system: Human immunodeficiency virus 1; experiment: Antiviral activity against Human immunodeficiency virus 1 R5 primary isolate YTA48P infected in CCR5-expressing human PM1 cells assessed as inhibition of virus-induced cytopathogenicity after 7 days by WST8 assay; assay type: functional, organism-based; settings: PM1, 168 h
Procedure, shortened: (§1)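 PM1/CCR5 cells were infected with the HIV-1 R5 primary isolate YTA, or mock-infected for cytotoxicity, and incubated with compound at 37 °C for 7 days. Viability was read by WST-8 (Cell Counting Kit-8). IC50 is the concentration giving 50% protection from virus-induced cytopathogenicity. CC50 is the concentration giving 50% loss of viability in mock-infected cells. Assays were run in duplicate or triplicate.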

PM1 [2] = experiment: Induction of conformational change in human immunodeficiency virus 1 JR-FL R5 subtype B gp120 infected in human PM1 cells assessed as increase in binding affinity to monoclonal antibody 4C11 at 100 uM after 15 mins by FACS analysis; assay type: cell-based
Procedure, shortened: (§2)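 PM1 cells chronically infected with JR-FL (R5, subtype B) were pre-incubated with CD4 mimic for 15 min, with sCD4 at 0.5 µg/mL as reference. They were then incubated with CD4i mAb 4C11 at 4 °C for 15 min, washed with PBS and stained with FITC anti-human IgG. Flow cytometry read the 4C11 mean fluorescence intensity on gated PM1 cells, with anti-CD19 as control antibody. There were at least two independent experiments.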

[3] = Cytotoxicity against CCR5-expressing human PM1 cells assessed as reduction of cell viability after 7 days by WST8 assay; assay type: cell-based; procedure, shortened: as §1
PM1 [4] = experiment: Induction of conformational change in human immunodeficiency virus 1 JR-FL R5 subtype B gp120 infected in human PM1 cells assessed as increase in binding affinity to monoclonal antibody 4C11 at 25 to 100 uM after 15 mins by FACS analysis; assay type: cell-based; procedure, shortened: as §2

SMILES | IC50 [1] [µM] | Activity (PM1 [2]) | CC50 at 168 h [3] [µM] | Activity (PM1 [4])
Cc1ccc(NC(=O)C(=O)NC2CC(C)(C)NC(C)(C)C2)cc1F | 2.8 | Active | 110 | 
Cc1ccc(NC(=O)C(=O)NC2CC(C)(C)NC(C)(C)C2)cc1 | 9 |  |  | 
Cc1ccc(NC(=O)C(=O)NC2CC(C)(C)NC(C)(C)C2)cc1Cl | 3.2 | Active | 62 | 
Cc1ccc(NC(=O)C(=O)NC2CC3(CCCCC3)NC3(CCCCC3)C2)cc1Cl (stereo not given) | 6.2 | Active | 11 | 
O=C(Nc1ccc(Cl)c(Cl)c1)C(=O)NC1CC2(CCCCC2)NC2(CCCCC2)C1 (stereo not given) | 0.62 | Active | 11 | 
O=C(Nc1ccc(Cl)c(F)c1)C(=O)NC1CC2(CCCCC2)NC2(CCCCC2)C1 (stereo not given) | 0.23 | Active | 11 | Active
CC1(C)CC(NC(=O)C(=O)Nc2ccc(Cl)cc2)CC(C)(C)N1 | 0.61 |  |  | 
Cc1ccc(NC(=O)C(=O)NC2CC(C)(C)NC(C)(C)C2)cc1Br | > 10 | Active | 32 | 
CC1(C)CC(NC(=O)C(=O)Nc2ccc(Cl)c(F)c2)CC(C)(C)N1 | 0.32 | Active | 94 | 
Cc1ccc(NC(=O)C(=O)NC2CC3(CCCCC3)NC3(CCCCC3)C2)cc1F (stereo not given) | 0.54 | Active | 91 | 
Cc1ccc(NC(=O)C(=O)NC2CC3(CCCCC3)NC3(CCCCC3)C2)cc1Br (stereo not given) | 3.2 | Active | 11 | 
Cc1cc(NC(=O)C(=O)NC2CC3(CCCCC3)NC3(CCCCC3)C2)ccc1Cl (stereo not given) | 2.6 | Active | 15 | 
O=C(Nc1ccc(Cl)cc1)C(=O)NC1CC2(CCCCC2)NC2(CCCCC2)C1 (stereo not given) | 0.43 |  |  | 
CC1(C)CC(NC(=O)C(=O)Nc2ccc(Cl)c(Cl)c2)CC(C)(C)N1 | 4.1 | Active | 36 | 
Cc1cc(NC(=O)C(=O)NC2CC(C)(C)NC(C)(C)C2)ccc1Cl | 3.3 | Active | 38 | 
